Here are results for 17 compounds from ChEMBL document CHEMBL1130383, “Anesthetic activity of novel water-soluble 2 beta-morpholinyl steroids and their modulatory effects at GABAA receptors” (J Med Chem, 1997).

Data set [1] concerns the target GABA-A receptor; anion channel. Description: The concentration required to inhibit 50% of binding of [35S]TBPS to Gamma-aminobutyric acid A receptor to rat whole brain membranes. The format is cell membranes.
Data set [2] addresses GABA-A receptor; anion channel (Bos taurus) (UniProt P10063+P08220+P20237+P08219+P10064+P22300). Description: Concentration required to potentiate GABA-evoked currents in voltage-clamped bovine chromaffin cells by 300%. The format is functional. The essentials:
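Adult bovine chromaffin cells, primary culture, recorded 4 h to 2 days after plating. Whole-cell patch clamp, continuous superfusion with 140 mM NaCl, 2.8 mM KCl, 2 mM MgCl2, 1 mM CaCl2, 10 mM HEPES (pH 7.2). CsCl-based pipette solution, room temperature (18–22 °C). Currents filtered at 500 Hz. Steroid concentration enhancing the GABA-evoked response by 300% of control was interpolated; mean ± SEM of N cells.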

Data set [3] is filed under the species Mus musculus. The experiment in a line: Effect on interval between loss of righting reflex and return to righting reflex (sleep duration) was measured at a dose twice that of hypnotic dose; caused convulsions and was not tested for the sleeping duration. The data set is classed as functional, organism-based.
For data set [4], the system named is Mus musculus. Description: Hypnotic dose by observing loss of righting reflex for a minimum period of 30 sec in 50% of treated mice after iv administration; caused convulsions and not tested further. The data set is classed as functional, organism-based.
For data set [5], the system named is Mus musculus. The experiment in a line: Hypnotic dose was determined by observing loss of righting reflex for a minimum period of 30 sec in 50% of treated mice after i.v. administration. The data set is classed as functional. The essentials: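 Male CFLP mice (25–35 g), tested in the light period. Groups of eight received an i.v. lateral tail vein injection over 10 s (10 mL kg-1) on a μmol/kg dose series, e.g. 2–16, with extra doses added. Vehicle was saline for amine salts; standards were in HPCD/saline, emulsion or saline. HD50 with 95% confidence limits was obtained by probit analysis of the fraction showing LRR ≥30 s.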

Data set [6] in a line: Therapeutic index by the ratio between LD50 to HD50.

Each structure is given as a SMILES string.

Take `C[C@]12C[C@H](N3CCOCC3)[C@@H](O)C[C@@H]1CC[C@H]1[C@@H]3CC[C@H](C(=O)CCl)[C@@]3(C)CC(=O)[C@@H]12`: in data set [1], the IC50 worked out at 9040 nM. Also, in data set [2], the POT is 1500 nM. Moreover, the SD result in data set [3] is “Convulsant”. Moreover, in data set [4], the HD50 result was “Convulsant”.

In data set [1], `CCCC(C)C1(CC)C(=O)NC(=S)NC1=O` (stereo not given) [THIOPENTAL] registered an IC50 of 29500 nM. This compound also gave an HD50 in data set [5] of 83 µM/kg. Moreover, in data set [2], the POT amounted to 30000 nM. Besides, the selectivity ratio in data set [6] was determined as 3.7.

With `CC(=O)SCC(=O)[C@H]1CC[C@H]2[C@@H]3CC[C@H]4C[C@H](O)[C@@H](N5CCOC(C)(C)C5)C[C@]4(C)[C@H]3CC[C@]12C`, the IC50 in data set [1] worked out at 32 nM. Moreover, in data set [3], the SD entry was “Convulsant”. Moreover, in data set [4], the HD50 entry was “Convulsant”.

Compound `CC(=O)[C@H]1CC[C@H]2[C@@H]3CC[C@H]4C[C@H](O)[C@@H](N5CCO[C@H](C(C)C)C5)C[C@]4(C)[C@H]3C(=O)C[C@]12C` registered an IC50 in data set [1] of 90 nM. This compound also came in with an HD50 in data set [5] of 3.4 µM/kg. Also, the selectivity ratio in data set [6] was 9.9.

For `CC(=O)OCC(=O)[C@H]1CC[C@H]2[C@@H]3CC[C@H]4C[C@H](O)[C@@H](N5CCOC(C)(C)C5)C[C@]4(C)[C@H]3C(=O)C[C@]12C`, in data set [1], the concentration for half-maximal inhibition (IC50) was found to be 951 nM. This compound returned an HD50 in data set [5] of 21.1 µM/kg. Besides, the POT in data set [2] was determined as 1300 nM.

Regarding `CC(=O)[C@H]1CC[C@H]2[C@@H]3CC[C@H]4C[C@H](O)[C@@H](N5CCSC(C)(C)C5)C[C@]4(C)[C@H]3C(=O)C[C@]12C`, in data set [1], the IC50 was 209 nM. Moreover, in data set [5], the HD50 was determined as 13.7 µM/kg. The selectivity ratio in data set [6] was found to be 16.3.

In data set [1], `CC(=O)[C@H]1CC[C@H]2[C@@H]3CC[C@H]4C[C@H](O)[C@@H](N5CCO[C@H](C)C5)C[C@]4(C)[C@H]3CC[C@]12C` registered an IC50 of 369 nM. In data set [5], the HD50 is 15 µM/kg. Moreover, the POT in data set [2] amounted to 250 nM.

In data set [1], `CC(=O)SCC(=O)[C@H]1CC[C@H]2[C@@H]3CC[C@H]4C[C@H](O)[C@@H](N5CCOC(C)(C)C5)C[C@]4(C)[C@H]3C(=O)C[C@]12C` had a concentration for half-maximal inhibition (IC50) of 261 nM. Besides, in data set [5], the HD50 came out at 7.9 µM/kg. In data set [2], the POT came out at 245 nM.

Compound `CC1(C)CN([C@H]2C[C@@]3(C)[C@@H](CC[C@H]4[C@@H]5CC[C@H](C(=O)CO)[C@@]5(C)CC(=O)[C@@H]43)C[C@@H]2O)CCO1` yielded a half-maximal inhibitory concentration (IC50) in data set [1] of 5590 nM. In data set [5], this compound returned an HD50 of 42.3 µM/kg. The POT in data set [2] turned out to be 4400 nM.

In turn, `CC(=O)[C@H]1CC[C@H]2[C@@H]3CC[C@H]4C[C@H](O)[C@@H](N5CCOC(C)(C)C5)C[C@]4(C)[C@H]3CC[C@]12C` yielded an IC50 in data set [1] of 107 nM. Further, in data set [5], the HD50 was found to be 17.4 µM/kg. Moreover, in data set [2], the POT turned out to be 120 nM.

Take `CC[C@@H]1CN([C@H]2C[C@@]3(C)[C@@H](CC[C@H]4[C@@H]5CC[C@H](C(C)=O)[C@@]5(C)CC(=O)[C@@H]43)C[C@@H]2O)CCO1`: the half-inhibitory concentration (IC50) in data set [1] stood at 317 nM. Also, in data set [5], the HD50 came to 8.7 µM/kg. Further, the POT in data set [2] worked out at 910 nM. In addition, the selectivity ratio in data set [6] was 5.8.

Consider `CC1(C)CN([C@H]2C[C@@]3(C)[C@@H](CC[C@@H]4[C@@H]3CC[C@]3(C)[C@@H](C(=O)CCl)CC[C@@H]43)C[C@@H]2O)CCO1`, for which, in data set [1], the IC50 came to 39 nM. Besides, in data set [5], the HD50 turned out to be 17.6 µM/kg. The POT in data set [2] turned out to be 380 nM.

As for `C[C@]12C[C@H](N3CCOCC3)[C@@H](O)C[C@@H]1CC[C@@H]1[C@@H]2CC[C@]2(C)[C@@H](C(=O)CCl)CC[C@@H]12`, the IC50 in data set [1] was 171 nM. Besides, the HD50 in data set [5] was determined as 8.5 µM/kg. Further, the POT in data set [2] came out at 150 nM. Also, the selectivity ratio in data set [6] was 6.1.

For the compound `CC(=O)[C@H]1CC[C@H]2[C@@H]3CC[C@H]4C[C@H](O)[C@@H](N5C[C@@H](C)O[C@@H](C)C5)C[C@]4(C)[C@H]3C(=O)C[C@]12C`, the IC50 in data set [1] came to 3200 nM. The HD50 in data set [5] was 14.4 µM/kg. Also, the selectivity ratio in data set [6] was 5.8.

In data set [1], `CC(=O)[C@H]1CC[C@H]2[C@@H]3CC[C@H]4C[C@H](O)[C@@H](N5CCOCC5)C[C@]4(C)[C@H]3C(=O)C[C@]12C` showed a concentration for half-maximal inhibition (IC50) of 2560 nM. Also, the HD50 in data set [5] was 34.6 µM/kg. Further, in data set [6], the selectivity ratio was determined as 4.6.

Take `CC(=O)[C@H]1CC[C@H]2[C@@H]3CC[C@@H]4C[C@H](O)CC[C@]4(C)[C@H]3CC[C@]12C` [ELTANOLONE]: in data set [1], the half-maximal inhibitory concentration (IC50) was determined as 117 nM. Moreover, in data set [5], the HD50 was 9.5 µM/kg. In addition, the POT in data set [2] came out at 115 nM.

As for `CC(C)c1cccc(C(C)C)c1O` [PROPOFOL], the HD50 in data set [5] was found to be 68 µM/kg. Moreover, the POT in data set [2] came out at 2000 nM. For the same compound, the selectivity ratio in data set [6] is 3.5.

As usually defined, the IC50 is the concentration that gives 50% inhibition.
